Laboratory results taken from ChEMBL document CHEMBL3351911, “Synthesis and evaluation of N⁶-substituted apioadenosines as potential adenosine A₃ receptor modulators” (Bioorg Med Chem, 2014).
pIC50, pKi: −log10 of the molar value. Active and inactive are the calls of the source. The calls are words filed in the database; no cut-off is given here.

Tests used:
[1] = target: T1, Adenosine receptor A1 (Homo sapiens) (UniProt P30542); test: Displacement of [3H]N6-[(R)-1-methyl-2-phenylethyl]adenosine from human recombinant A1AR expressed in CHO cells at 10 uM; format: cell-based
T1 sequence (whole entry): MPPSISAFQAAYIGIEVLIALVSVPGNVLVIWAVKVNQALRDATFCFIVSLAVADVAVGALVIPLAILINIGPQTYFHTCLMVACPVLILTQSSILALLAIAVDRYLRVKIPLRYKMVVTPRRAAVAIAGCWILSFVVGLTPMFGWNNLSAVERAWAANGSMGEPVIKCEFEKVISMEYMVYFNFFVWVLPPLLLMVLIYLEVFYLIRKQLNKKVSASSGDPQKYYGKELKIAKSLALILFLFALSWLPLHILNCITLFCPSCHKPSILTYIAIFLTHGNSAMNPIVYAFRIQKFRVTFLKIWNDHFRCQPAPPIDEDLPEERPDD
Procedure, shortened: (§1)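 Single-concentration radioligand displacement at 10 μM. Membranes came from CHO cells stably expressing human A1AR or A3AR, or HEK293 cells stably expressing human A2AAR. Agonist radioligands were [3H]N6-[(R)-1-methyl-2-phenylethyl]adenosine (A1), [3H]2-[p-(2-carboxyethyl)phenylethylamino]-5′-N-ethylcarboxamidoadenosine (A2A) and [125I]N6-(4-amino-3-iodobenzyl)adenosine-5′-N-methyluronamide (A3). Read-out was percent inhibition of binding.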

[2] = target: Adenosine receptor A2a (Homo sapiens) (UniProt P29274); test: Displacement of [3H]2-[p-(2-carboxyethyl)phenylethylamino]-50-N-ethylcarboxamidoadenosine from human recombinant A2AR expressed in HEK293 cells at 10 uM; format: cell-based; procedure, shortened: as §1
Sequence of Adenosine receptor A2a (Homo sapiens) (P29274 whole entry): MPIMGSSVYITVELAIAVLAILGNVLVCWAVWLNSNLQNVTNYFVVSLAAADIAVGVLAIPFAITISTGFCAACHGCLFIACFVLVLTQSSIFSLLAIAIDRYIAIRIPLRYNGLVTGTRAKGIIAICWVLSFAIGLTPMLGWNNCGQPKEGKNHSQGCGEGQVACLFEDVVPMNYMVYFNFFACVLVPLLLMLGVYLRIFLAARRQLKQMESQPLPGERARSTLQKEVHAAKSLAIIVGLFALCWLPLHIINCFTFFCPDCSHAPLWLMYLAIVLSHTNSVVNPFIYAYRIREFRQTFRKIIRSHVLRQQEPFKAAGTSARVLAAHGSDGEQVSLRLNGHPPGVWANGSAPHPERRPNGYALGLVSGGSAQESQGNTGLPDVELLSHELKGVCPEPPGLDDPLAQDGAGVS

Adenosine receptor A3 [3] = target: T2, Adenosine receptor A3 (Homo sapiens, UniProt P0DMS8); test: Displacement of [125I]N6-(4-amino-3-iodobenzyl)adenosine-50-N-methyluronamide from human recombinant A3AR expressed in CHO cells; format: cell-based
T2 sequence (P0DMS8 whole entry): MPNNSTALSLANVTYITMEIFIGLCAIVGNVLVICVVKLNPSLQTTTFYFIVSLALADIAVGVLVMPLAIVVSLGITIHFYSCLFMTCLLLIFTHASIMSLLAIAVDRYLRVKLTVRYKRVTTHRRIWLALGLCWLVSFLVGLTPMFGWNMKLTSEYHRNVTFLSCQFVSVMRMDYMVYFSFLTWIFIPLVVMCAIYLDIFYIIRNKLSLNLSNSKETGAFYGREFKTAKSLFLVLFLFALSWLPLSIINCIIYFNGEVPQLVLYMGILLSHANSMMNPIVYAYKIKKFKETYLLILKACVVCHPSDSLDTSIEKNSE
Procedure, shortened: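 Competition binding used membranes of CHO cells stably expressing human A3AR and the agonist radioligand [125I]N6-(4-amino-3-iodobenzyl)adenosine-5′-N-methyluronamide. IC50 values from competition curves were converted to Ki by Cheng-Prusoff. Values are mean ± S.E.M.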

[4] = target: T3, Adenosine receptor A3 (Homo sapiens) (UniProt P0DMS8); test: (§2) Agonist activity at human recombinant A3AR expressed in CHO cells assessed as inhibition of forskolin-induced stimulation of cAMP production; format: functional, cell-based
T3 sequence (whole entry): T2 sequence (P0DMS8 whole entry)

Adenosine receptor A3 [5] = target: T2, Adenosine receptor A3; test: as §2; format: functional, cell-based
[6] = target: T3, Adenosine receptor A3 (Homo sapiens); test: Displacement of [125I]N6-(4-amino-3-iodobenzyl)adenosine-50-N-methyluronamide from human recombinant A3AR expressed in CHO cells at 10 uM; format: cell-based; procedure, shortened: as §1
[7] = target: T1, Adenosine receptor A1 (Homo sapiens); test: Displacement of [3H]N6-[(R)-1-methyl-2-phenylethyl]adenosine from human recombinant A1AR expressed in CHO cells at 50 uM; format: cell-based
Procedure, shortened: (§3)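 Percent inhibition of agonist radioligand binding measured at a single 50 μM test concentration. A1: CHO cell membranes with stably expressed human A1AR and [3H]N6-[(R)-1-methyl-2-phenylethyl]adenosine. A2A: HEK293 cell membranes with stably expressed human A2AAR and [3H]2-[p-(2-carboxyethyl)phenylethylamino]-5′-N-ethylcarboxamidoadenosine.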

[8] = target: T3, Adenosine receptor A3 (Homo sapiens); test: Modulatory activity at human recombinant A3AR expressed in CHO cells assessed as inhibition of forskolin-induced stimulation of cAMP production; format: functional, cell-based
Procedure, shortened: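 CHO cells stably expressing human A3AR were plated and grown 24 h, then washed in DMEM with 50 mM HEPES, pH 7.4. Compounds and/or agonist were added with rolipram (10 μM) and adenosine deaminase (3 units/mL). Forskolin (10 μM) was added at 45 min and incubation ran 15 more min. Cells were lysed in 0.1 M HCl. cAMP was measured by competitive binding of [3H]cAMP (2 nM) to protein kinase A, with a cAMP standard curve, filtration and scintillation counting.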

[9] = target: Adenosine receptor A2a (Homo sapiens) (UniProt P29274); test: Displacement of [3H]2-[p-(2-carboxyethyl)phenylethylamino]-50-N-ethylcarboxamidoadenosine from human recombinant A2AR expressed in HEK293 cells at 50 uM; format: cell-based; procedure, shortened: as §3

Compound	inhibition [1] [%]	inhibition [2] [%]	inhibition [6] [%]	also measured
CCNC(=O)OC[C@]1(O)CO[C@@H](n2cnc3c(N)ncnc32)[C@@H]1O	9	12	6	–
Nc1ncnc2c1ncn2[C@H]1C[C@H](CO)CO1	–	–	7	inhibition [7]: 0%
CCNC(=O)[C@@H]1CO[C@@H](n2cnc3c(N)ncnc32)[C@@H]1O	8	9	10	–
CNC(=O)OC[C@@]1(O)CO[C@@H](n2cnc3c(N)ncnc32)[C@@H]1O	12	10	26	–
Nc1ncnc2c1ncn2[C@H]1C[C@@H](CO)CO1	10	15	31	–
CCNC(=O)OC[C@@H]1CO[C@@H](n2cnc3c(N)ncnc32)[C@@H]1O	7	2	8	–
Nc1ncnc2c1ncn2[C@@H]1OC[C@@H](CO)[C@H]1O	–	–	7	inhibition [7]: 74%; inhibition [9]: 76%
Nc1ncnc2c1ncn2[C@@H]1OC[C@H](CO)[C@H]1O	6	19	32	–

More lines, main results first:

inhibition [1] [%]	inhibition [2] [%]	inhibition [6] [%]	Compound	also measured
13	14	–	COc1ccc(Cl)cc1CNc1ncnc2c1ncn2[C@@H]1OC[C@@](O)(CO)[C@H]1O	pKi (Adenosine receptor A3 [3]): 5.51; Emax [4]: 50.9%; pIC50 (Adenosine receptor A3 [5]): 5.81
12	17	–	COc1ccc(Cl)cc1CNc1ncnc2c1ncn2[C@@H]1OC[C@](O)(CO)[C@H]1O	pKi (Adenosine receptor A3 [3]): 6.01; Activity [8]: inactive
10	10	43	OC[C@@]1(O)CO[C@@H](n2cnc3c(NCc4cccc(Cl)c4)ncnc32)[C@@H]1O	–
6	12	3	Nc1c2ncn([C@@H]3OC[C@@](O)(CO)[C@H]3O)c2nc[n+]1Cc1cccc(Cl)c1	–
–	–	10	Nc1ncnc2c1ncn2[C@@H]1OC[C@@](O)(CO)[C@H]1O	inhibition [7]: 0%; inhibition [9]: 64%
6	19	35	Nc1ncnc2c1ncn2[C@@H]1OC[C@](O)(CO)[C@H]1O	–
19	15	44	OC[C@]1(O)CO[C@@H](n2cnc3c(NCc4cccc(Cl)c4)ncnc32)[C@@H]1O	–
27	17	48	OC[C@@]1(O)CO[C@@H](n2cnc3c(NCc4cccc(I)c4)ncnc32)[C@@H]1O	–
35	22	45	OC[C@]1(O)CO[C@@H](n2cnc3c(NCc4cccc(I)c4)ncnc32)[C@@H]1O	–
